Rows were chosen to be rich in hits. Some 1.7% of all compounds tested hit in one or more screens of this group.
IDE act – human IDE activators in live cells, primary screen, fluorescence polarization, HEK cells, FAbeta-B substrate. Insulin-degrading enzyme (Homo sapiens), P14735. FAbeta-B cleavage; 0% vehicle, 100% cell-free pure enzyme wells. activation, % at 5.96 µM. actives 0.073% (n = 340,000);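 active means activation above the mean of all tested compounds plus 3 SD, set per screening campaign, cut at about 17% in these data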
Tb MetRS inh – T. brucei MetRS inhibitors, primary screen, biochemical, luminescence; purified T. brucei MetRS, ATP depletion, Kinase-Glo luminescence; actives 0.4% (n = 360,000); AID 624268, 2012; methionyl-tRNA synthetase (Trypanosoma brucei brucei); inhibition, % at 11.9 µM;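 active means inhibition above a per-plate cutoff of the control wells' mean inhibition plus 3 SD, cut at about 5.5% in these data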;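 further: 0% = DMSO wells median and 100% = median of wells with control inhibitor compound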
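Assay system: T. brucei methionyl-tRNA synthetase, purified | Medium: HEPES buffer with MgCl2, KCl, DTT, spermine, BSA, pyrophosphatase | Compound: 11.9 µM single point | Incubation: 15 min enzyme-compound preincubation, 2 h reaction, 10 min detection, 25 °C | Measured by: Kinase-Glo luciferase luminescence reporting remaining unconsumed ATP | Measure: % inhibition normalized to control-well medians | Replication: Singlicate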
CSN inh – inhibitors of CSN-mediated cullin deneddylation, primary screen, biochemical, fluorescence polarization, uHTS. COP9 signalosome complex subunit 5 (Homo sapiens), Q92905. Purified CSN, SCF-Nedd8-OG deneddylation. inhibition, % at 12.5 µM. actives 0.38% (n = 360,000);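 active means pattern-corrected inhibition above about 35%, with an unprinted fluorescence ratio check between 0.5 and 1.5, limit read from the data, passing the limit was not always enough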;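 further: 0% = enzyme with substrate and 100% = substrate without enzyme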
Target sequence (Q92905 whole entry, looked up, one chain of several): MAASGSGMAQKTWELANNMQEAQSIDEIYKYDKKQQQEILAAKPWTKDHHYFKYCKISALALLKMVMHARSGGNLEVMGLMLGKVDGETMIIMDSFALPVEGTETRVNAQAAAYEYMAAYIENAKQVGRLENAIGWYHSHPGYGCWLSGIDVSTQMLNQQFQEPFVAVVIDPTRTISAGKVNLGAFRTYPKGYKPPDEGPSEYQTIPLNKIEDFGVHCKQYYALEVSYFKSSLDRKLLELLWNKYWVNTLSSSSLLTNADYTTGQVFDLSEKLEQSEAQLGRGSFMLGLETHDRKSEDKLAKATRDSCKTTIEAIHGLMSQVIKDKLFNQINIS
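Test system: purified human Csn5 enzyme expressed in HEK293T cells. Amount: 0.24 nM enzyme. Reagent: SCFSkp2-Nedd8OG substrate at 10 nM final. Schedule: 90 min incubation of compound, enzyme and substrate at room temperature. Detection: fluorescence polarization. Read-out: % inhibition of substrate cleavage by Csn5.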
HNF4A DNA FP – change in binding of human HNF4A to DNA, primary screen, biochemical, fluorescence polarization, FITC-DNA; activity change, % at 10 µM; 1 h; AID 1224865, 2016; Hepatocyte nuclear factor 4-alpha (Homo sapiens), P41235; actives 0.3% (n = 360,000); in the data active means activity change above about 30%, passing the limit was not always enough
TPT1 inh – Candida albicans TPT1 enzyme inhibitors, primary screen, biochemical, fluorescence polarization; actives 0.81% (n = 300,000); tRNA 2'-phosphotransferase TPT1 (Candida albicans SC5314); recombinant caTPT1, FP RNA substrate dephosphorylation; inhibition, % at 5 µM; AID 1962, 2009;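 active means inhibition above the mean of all tested compounds plus 3 SD, set per screening campaign, cut at about 24% in these data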;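 further: plate controls were DMSO alone for no effect and ferristatin control at 100 nM for full effect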
IDE cell inh – human IDE inhibitors in live cells, primary screen, fluorescence polarization, HEK cells, FAbetaB substrate; FAbetaB cleavage; inhibition, % at 5.59 µM; Insulin-degrading enzyme (Homo sapiens), P14735; AID 434962, 2010; actives 0.41% (n = 320,000);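 active means percent inhibition above the average of all tested compounds plus 3 SD, set per screening campaign, cut at about 16% in these data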;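 further: IDE supplied by intact live HEK cells; FP after avidin binding of uncleaved biotin substrate so inhibition keeps polarization high; 0% = DMSO wells and 100% = 60 µM reference IDE inhibitor Ii1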
Active calls of the source: *; nt = not tested or not shown.

SMILES	IDE act	Tb MetRS inh	CSN inh	HNF4A DNA FP	TPT1 inh	IDE cell inh
CN(Cc1ccncc1)C(=O)[C@@H]1CCCN1C(=O)[C@@H]1CCCN1	nt	-0.5	-1.8	0.7	nt	nt
COc1ccc(NC(=O)C2CCN(S(=O)(=O)c3ccc4c(c3)CC(C)N4C(C)=O)CC2)cc1OC (stereo not given)	77.2*	-0.3	0.8	-0.9	-2.9	-1.6
CCN1C(=O)/C(=C2/Sc3ccc(OC)cc3N2C)SC1=Nc1ccc(OC)cc1	0.3	0.5	-5.2	3.5	2.6	0.7
Cc1ccc2nc(SCC(=O)Nc3ccc(C)c([N+](=O)[O-])c3)[nH]c2c1	0.2	1.5	-4.6	-3.1	-1.0	3.9
CC(C)N1CCN(c2ccncc2S(=O)(=O)N2CCN(C)CC2)CC1	nt	-0.2	-1.9	2.3	nt	nt
O=C1/C(=C/c2cccc(O)c2)SC(=S)N1CC1CCCO1 (stereo not given)	3.2	0.2	6.7	2.0	-2.6	-2.8
CCc1ccc(/C(C)=N/NC(=O)CNC(=O)/C=C/c2ccco2)cc1	-1.4	-0.7	37.6*	-59.7	0.9	5.0
Cc1cc(OC(=O)C(C)(C)C)c([N+](=O)[O-])c(=O)[nH]1	0.6	-0.3	-1.1	3.8	0.2	5.2
CCc1ccc(C2=NN(S(C)(=O)=O)C(c3cccs3)C2)cc1 (stereo not given)	-8.2	-0.9	1.5	91.6*	8.3	12.6
Oc1oc(-c2cccc3ccccc23)nc1/C=N/c1nccs1	-50.6	-1.1	12.8	-2.4	31.0*	13.0
CN(C(=O)C(Cl)Cl)C1CC2C=CC1C2 (stereo not given)	5.9	-0.6	2.6	1.4	-3.0	-2.7
CC1=C(C(=O)N(C(C)C)C(C)C)CC(CC(=O)NCc2cccc3ccccc23)C(=O)N1Cc1ccccc1 (stereo not given)	nt	-1.4	-1.0	-0.3	nt	nt
N#Cc1c(N)nc2c(c1-c1ccccc1)CCC2	-7.8	-0.3	1.6	-0.9	1.3	1.2
CCOc1ccc(N=C(C)C2=C(O)c3ccccc3C2=O)cc1	-11.3	-0.2	2.0	5.9	-4.0	4.2
CCOC(=O)c1c(NC(=O)C2COc3ccccc3O2)sc2c1CCN(Cc1ccccc1)C2 (stereo not given)	4.6	-0.9	-8.6	-3.7	3.0	-1.6
Cc1cc(-c2ccccc2)nc(Nc2nc3c(C)cccc3c(=O)[nH]2)n1	0.4	-0.4	13.7	52.6*	nt	nt
OC(COCc1ccccc1)CN1CCCC1 (stereo not given)	5.7	-0.6	37.1*	4.0	1.9	-5.1
COc1cccc(N2CCN(c3ncnc4c3[nH]c3ccccc34)CC2C)c1 (stereo not given)	nt	nt	nt	nt	-0.1	25.3*
COc1cccc(Cl)c1NC(=O)N1CCN(c2ccnc3cc(Cl)ccc23)CC1	-30.7	0.1	-1.7	-2.1	-2.1	26.5*
O=C(CCCSc1ccccc1)Nc1nc(-c2ccco2)c(-c2ccco2)s1	-0.8	-0.3	42.6*	7.6	3.9	4.7
N#C/C(=C1/C(=O)Nc2ccc(Br)cc21)c1ccccn1	-0.4	-0.5	-1.7	4.4	-2.9	-3.5
COc1ccc(/C=C2\CCC(C3CCCC3)C2=O)c(OC)c1 (stereo not given)	1.1	-0.1	3.3	1.1	1.6	-3.3
Cc1ccc(C)n1-c1cccc(C(=O)O)c1	nt	nt	nt	nt	50.8*	10.5
c1ccc2c(c1)CSc1ccccc1N2	nt	0.7	1.6	3.6	-0.6	-2.2
COc1ccc(OC)c(C(=O)COC(=O)CN2C(=O)NC3(CCCCC3C)C2=O)c1 (stereo not given)	22.2*	-0.4	-1.8	0.8	-1.1	-1.8
SMILES	IDE act	Tb MetRS inh	CSN inh	HNF4A DNA FP	TPT1 inh	IDE cell inh
COc1ccccc1OCCOc1ccc(/C=C2/C(=N)N3OC(C)=CC3=NC2=O)cc1OC	3.4	0.0	50.2*	1.4	2.2	6.3
CCCCN(C)Cc1c(C)[nH]c2ccccc2c1=O	-4.3	0.5	-3.8	-1.0	3.4	-4.9
CN(C)CCCN(C(=O)CCSc1ccccc1)c1nc2cc3c(cc2s1)OCO3	42.9*	-0.5	0.9	6.2	-3.0	2.8
CCCCCCC(C)n1cc(C(C)=O)c(=O)[nH]c1=O (stereo not given)	0.2	-1.0	49.7*	-0.5	0.7	6.8
CCOC(=O)C1=C(COC(=O)c2ccco2)NC(=O)NC1CC (stereo not given)	-0.2	0.6	-2.0	-4.2	nt	0.0
Cc1c(N=C2N=C(NC(=O)c3ccc(F)cc3)c3ccccc32)c(=O)n(-c2ccccc2)n1C	-2.6	-0.6	-102.8	74.7*	15.4	-3.3
COC(=O)C1C=CC(OC2OC(COC(C)=O)C(OC(C)=O)C(OC(C)=O)C2OC(C)=O)n2c(=O)n(-c3ccccc3)c(=O)n21 (stereo not given)	3.2	-0.6	-2.5	-0.6	nt	nt
O=C(NNc1c([N+](=O)[O-])cc(C(F)(F)F)cc1[N+](=O)[O-])c1ccco1	-0.7	-0.2	-2.6	-0.4	-0.4	-0.7
CCSc1nnc(NC(=O)C2CC(=O)N(Cc3ccccc3)C2)s1 (stereo not given)	-4.1	-0.1	-5.9	4.5	-0.3	-4.7
O=c1c(O)c(-c2ccccc2)oc2ccccc12	-7.0	-0.8	1.6	2.3	nt	nt
COc1ccc(NC(=O)CCn2c(=S)[nH]c3ccccc3c2=O)cc1Cl	nt	0.5	14.6	41.7*	nt	nt
CC1=C(C(=O)N2CCOCC2)CC(CC(=O)NC2CCCCC2)C(=O)N1Cc1ccccc1 (stereo not given)	nt	0.0	0.2	2.7	nt	nt
C=CCN1C(=O)c2ccc(C(=O)OCC(=O)N(CC)C3CCS(=O)(=O)C3)cc2C1=O (stereo not given)	22.3*	-0.6	1.0	-3.7	nt	-3.0
CCOc1ccc(C(=O)Nc2ccc(N3CCN(C(=O)c4ccco4)CC3)cc2)cc1Br	-3.5	-0.4	44.4*	-0.3	nt	nt
CCOC(=O)CCC(=O)Nc1ccc([N+](=O)[O-])cc1C	nt	-0.5	-7.7	29.9*	4.5	1.8
Cc1ccc(C(=O)NCC(c2ccc(F)cc2)N2CCOCC2)cc1 (stereo not given)	8.6	-0.4	0.0	77.2*	0.1	2.8
C/C(=C\C(=O)c1c(O)cc(C)oc1=O)N(C)C	nt	-0.1	-4.0	1.0	-8.3	3.0
Cc1sc(-n2c(C)cc(/C=N/n3cnnc3)c2C)c(C#N)c1C	-2.1	-0.1	2.7	1.5	-0.9	4.2
CC1(C)SC2C(C(=O)O)N=C(Cc3ccccc3)N2C1C(=O)O (stereo not given)	-3.0	0.0	0.3	-3.5	nt	nt
